Screening results (PubChem)
A selection: hits, their analogues and other compounds. The true share with any hit is near 2.4%.
MEX-5 binding: C. elegans MEX-5 TCR-2 RNA binding activity; Q9XUB2; MEX-5/FITC-TCR2 RNA binding, fluorescence polarization; hits give low values; activity score (negative = inhibition of binding), % at 10 µM; 0.38% of 300,000 active; AID 1832;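 active means inhibition past about -25% in most replicates, and total fluorescence under double the plate's negative control median, limit read from the data; inconclusive means replicates evenly split on the limit, or fluorescence at least double controls; inactive means too little inhibition in most replicates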;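 further: 0% = DMSO and -100% = 5 µM competing unlabeled TCR2 RNA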
Runt-SMMHC FRET: blocks binding of human RUNX1 Runt domain to CBFb-SMMHC. Q01196+Q13951. inhibition, % at 20 µM. Cerulean-Runt/Venus-CBFb-SMMHC FRET ratio 530/480, 1 h. 0.74% of 220,000 active;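 active means mean inhibition across duplicate retests at 20 µM reaching about 50%, limit read from the data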;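 further: 0% = DMSO wells and 100% = wells with excess untagged CBFb-SMMHC; inhibitors lower the FRET ratio by blocking Runt binding to CBFb-SMMHC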
RanGTP-Impb inh: disruptors of Ran-importin-beta complex formation – biochemical, FRET, CFP-Ran, YFP-importin-beta, homogeneous, primary screen | cell-free CFP-Ran/YFP-importin-beta FRET ratio | inhibition, % (concentration not given with the values) | 1.1% of 300,000 active | AID 2216;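 active means more than half of the replicate wells show a fall in the fluorescence ratio signal beyond about 16%, limit read from the data, passing the limit was not always enough; inconclusive means exactly half of the replicate wells pass the set limit; inactive means fewer than half of replicates pass the limit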;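 further: 0% = DMSO wells and 100% = Ran loaded with GDP instead of GTP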
EBV gp42 block: inhibitors of Epstein-Barr virus glycoprotein 42; Q1HVG2; 0.42% of 220,000 active; AID 1085; inhibition, % (tested at 21.74 µM); Fluorescence polarization binding assay, mP read-out; in the data active means inhibition above about 50%
Target sequence (Q1HVG2 whole entry, looked up): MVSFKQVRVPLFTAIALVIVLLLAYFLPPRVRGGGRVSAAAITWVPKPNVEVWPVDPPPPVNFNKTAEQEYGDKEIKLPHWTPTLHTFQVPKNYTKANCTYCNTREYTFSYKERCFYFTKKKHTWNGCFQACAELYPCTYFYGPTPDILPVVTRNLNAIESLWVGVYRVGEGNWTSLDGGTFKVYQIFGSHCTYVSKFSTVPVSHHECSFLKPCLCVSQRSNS
Runt-CBFb FRET: blocks binding of human RUNX1 Runt domain to CBFb. Cerulean-Runt/Venus-CBFb FRET ratio 530/480, 1 h. inhibition, % at 20 µM. 0.46% of 220,000 active. Q01196+Q13951;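 active means inhibition over about 50% at 20 µM in the single-dose screen, limit read from the data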;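 further: 0% = DMSO wells and 100% = excess unlabeled CBFb competitor control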
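Assay system: Cerulean-tagged RUNX1 Runt domain (FRET donor) fusion protein / Amount: 100 nM each of Venus-CBFb and Cerulean-Runt domain / Medium: Tris buffer pH 7.5 with salts and BSA / Also added: Venus-CBFb 100 nM / Schedule: 1 h complex formation plus 1 h compound treatment, room temperature / Signal: FRET fluorescence / Read-out: loss of energy transfer signal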
LANA-H2B inh: blocks KSHV LANA binding to histone H2A/H2B; inhibition, % (no concentration beside the values); cell-free LANA-H2A/H2B peptide, fluorescence polarization; Q9QR71; 0.6% of 320,000 active; in the data active means inhibition mostly above about 10%, no sharp cut-off; inactive means mostly below about 6.7%
Runt-CBFb TRFRET: disrupts human RUNX1 Runt domain binding to CBFb. 20% of 480 active. inhibition, % at 20 µM. shares compounds with Runt-CBFb FRET. TR-FRET RUNX1 Runt domain-CBFb binding. AID 1502; in the data active means inhibition above about 40%
An asterisk follows results filed as active; ? = inconclusive; . = no result given.

SMILES	MEX-5 binding	Runt-SMMHC FRET	RanGTP-Impb inh	EBV gp42 block	Runt-CBFb FRET	LANA-H2B inh	Runt-CBFb TRFRET
CN(C)S(=O)(=O)c1cccc(C(=O)Nc2ccccc2[N+](=O)[O-])c1	-2	-6	4	-17	1	-2	.
CN1C(=O)c2cccc3c(S(=O)(=O)NCCc4ccccc4)ccc1c23	-1	.	8	.	.	-1	.
CN1CCc2c(sc3ncn4nc(-c5ccccc5O)nc4c23)C1	.	125*	.	3	57*	.	-2
Cc1cc(C(=O)CN2C(=O)c3cccc(N)c3C2=O)c(C)n1Cc1cccs1	-1	62*	66*	-3	19	-3	.
COc1cccc(CNC(=O)c2nnn(CC(=O)Nc3ccc(Br)cc3)c2N)c1	-2	.	0	.	.	5	.
C=CCOC(=O)C1=C(C)N=c2s/c(=C3\C(=O)N(CC(=O)O)c4ccccc43)c(=O)n2C1c1ccc(OC)cc1 (configuration not stated)	0	-35	-4	12	53*	3	29
Cc1ccc(NC(=O)C(c2ccccc2)N(C)C)cc1Cl (configuration not stated)	2	1	1	-15	-2	12*	.
CCc1cc(C(=O)N2CCN(S(=O)(=O)c3cc(C)ccc3C)CC2)sc1C	.	.	.	.	.	11	.
CCOC(=O)c1cc2c(=O)n3ccccc3nc2n(CCOC)c1=NC(=O)C(C)(C)C	1	-16	77*	-17	77*	-3	-7
Cc1ccccc1N=Cc1cccc(O)c1O	0	-6	1	19	4	-7	.
Cc1cccc(N2C(=O)C(Cl)=C(N3CCOCC3)C2=O)c1	-4	42	3	-18	51*	1	18
COc1ccc(CN2C=C3C(=O)C(C)(OC(=O)CCc4ccccc4)C(=O)C=C3C=C2c2ccc(C#N)cc2)cc1 (configuration not stated)	1	1	0	-10	6	0	.
Cc1ccc(C(=O)/C=C/C(=O)c2ccc(C)cc2)cc1	2	50	3	-12	54*	-3	19
COc1ccc(CCn2c(=N)c(C(=O)N3CCN(C)CC3)cc3c(=O)n4ccccc4nc32)cc1	0	124*	6	-18	65*	1	30
COCCCn1c(C(=O)N2CCOCC2)cc2c(=O)n3ccccc3nc21	3	.	0	.	.	2	.
CCc1ccc(N2C(=O)C(Cl)=C(N3CCOCC3)C2=O)cc1	1	70	-2	-1	68*	0	12
CN1CCc2c(sc(/N=C/c3cc(Cl)ccc3O)c2C#N)C1	-3	-20	11	-5	37	-6	.
Cn1c(N)c(C(=O)COC(=O)/C=C/c2ccc(Cl)cc2Cl)c(=O)n(C)c1=O	.	.	.	.	.	-4	.
Cc1cccc(C2NC(=O)c3c(sc(C)c3C)N2)c1O (configuration not stated)	-2	4	-2	-6	51*	3	-17
Cc1oc2c(C)c(O)ccc2c(=O)c1-c1cnn(-c2ccccc2)c1	2	-1	-1	-16	-4	3	.
Nc1nc(SCc2ccc(F)cc2)ns1	-1	-4	0	-6	0	2	.
S=c1[nH]c(-c2ccc(Cl)cc2)cs1	0	35	3	-9	50*	3	9
CCc1nnc(NC(=O)CSc2nnc(-c3cccnc3)n2CC)s1	-3	-9	?	-4	77*	-3	-10
CC(C(=O)Nc1ccc2[nH]c(=O)[nH]c2c1)N1CCN(Cc2ccc3c(c2)OCO3)CC1 (configuration not stated)	.	.	.	.	.	3	.
O=C(NNc1cc(Br)c(O)c(Br)c1)c1ccccc1	-2	36	-4	-6	78*	3	45*
SMILES	MEX-5 binding	Runt-SMMHC FRET	RanGTP-Impb inh	EBV gp42 block	Runt-CBFb FRET	LANA-H2B inh	Runt-CBFb TRFRET
O=C(Nc1cccc(Cl)c1)C1CCCN(S(=O)(=O)c2ccc(F)cc2)C1 (configuration not stated)	2	-6	0	-2	1	.	.
COC(=O)CCCC1=CC2=C(c3ccccc3)C(=O)C(C)(OC(=O)C3CCCC3)C(=O)C2=CN1CCc1c[nH]c2ccccc12 (configuration not stated)	-5	-15	-1	14	6	1	.
CCOc1ccccc1NC(=O)C(OC(=O)c1cc(C)oc1C)c1ccccc1 (configuration not stated)	3	3	-5	-32	54*	-4	-13
Cc1ccc(S(=O)(=O)NC(C(=O)Oc2cc3oc(=O)cc(C)c3cc2Cl)C(C)C)cc1 (configuration not stated)	-3	115*	?	-3	61*	-4	53*
COc1cc(C(=O)NCc2nnc(SCC(=O)Nc3nc4ccccc4s3)o2)cc(OC)c1OC	-8	48	5	-11	53*	1	-2
Cc1ccc(Cn2nnc(C(=O)Nc3cc(C)ccc3C)c2N)cc1	-4	3	2	-1	-2	1	.
CC1(C)Cc2c(cnn2-c2ccc(F)cc2)C(NC(=O)Cn2cncn2)C1 (configuration not stated)	-2	.	?	.	.	51*	.
O=C(CNC(=O)Cc1ccc(Cl)cc1)NCc1ccco1	0	-4	-1	-1	0	-5	.
CN1CCc2c(sc3c2C(=O)NC(c2cccc(OC(=O)c4cccs4)c2)N3)C1 (configuration not stated)	-3	106*	140*	-6	51*	-3	6
Cc1cc(C)n2nc3nc4c(cc3c2n1)CCCC4	-6	.	5	2	65*	12	63*
CCOC(=O)C(Cc1ccccc1)C(=O)c1ccco1 (configuration not stated)	-3	.	7	.	.	-4	.
CNCC(=O)N(CC(C)C)c1c(N)n(CC(C)C)c(=O)[nH]c1=O	1	56*	2	0	8	-2	.
CCOC(=O)c1c(NC(=O)c2ccccc2)sc2c1CCc1ccccc1-2	-2	27	1	-5	55*	5	6
CC(=O)c1ccc2c(c1)C1C=CCC1C(C(=O)O)N2 (configuration not stated)	.	43	.	-5	28	.	.
CN1/C(=C\C(=O)c2cccc(S(=O)(=O)N3CCCCC3)c2)C(C)(C)c2ccccc21	1	62	21*	-5	-8	-2	.
Cc1ccc(C(c2c(C)[nH][nH]c2=O)c2c(C)[nH][nH]c2=O)cc1[N+](=O)[O-]	0	4	-5	-11	1	8	.
O=C(NCc1ccco1)c1cccnc1-c1nc2ccccc2s1	0	31	4	-7	50*	3	40*
Cc1nonc1C(=O)N/N=C/c1ccc(O)c(O)c1	-5	15	-3	-25	26	0	.
Fc1cccc(C[n+]2csc3ccccc32)c1	0	70	5	-12	56*	4	-10
